The source made the active and inactive calls. The calls are words filed in the database; no cut-off is given here.
Columns and labels:
[1] = Drug level in ICR mouse lung at 20 mg/kg administered intratracheally after 5 mins; type: ADME, organism-based; set-up: dose 20 mg/kg, route endotracheal; conditions: inhaled or intranasal, read-out: Drug uptake
How it was run: (§1)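 Male ICR mice (4-6 weeks) under isoflurane given the enantiomer in sterile saline (1 ml/kg) intratracheally by micropipette. Whole lungs taken at indicated times, homogenised in sterile PBS with 50 U/ml heparin, centrifuged; 300 µl aliquot ultrafiltered and filtrate analysed by chiral HPLC (Chiralpak IA; water with 0.1 M KPF6/acetonitrile 30:70, 1.0 mL/min). Level expressed as µg/lung; mean ± SEM, n = 3.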

[2] = Drug level in ICR mouse lung at 20 mg/kg administered intratracheally after 15 mins; type: ADME, organism-based; set-up: dose 20 mg/kg, route endotracheal; conditions: inhaled or intranasal, read-out: Drug uptake; how it was run: as §1
[3] = Drug level in ICR mouse lung at 20 mg/kg administered intratracheally after 30 mins; type: ADME, organism-based; set-up: dose 20 mg/kg, route endotracheal; conditions: inhaled or intranasal, read-out: Drug uptake; how it was run: as §1
Lung [4] = assay: Drug level in ICR mouse lung treated intratracheally with 20 mg/kg (R)-Mepenzolate after 5 to 30 mins; type: ADME, organism-based; set-up: dose 20 mg/kg, route endotracheal; conditions: in vivo, inhaled_or_intranasal; how it was run: as §1
Mus musculus [5] = assay: Bronchodilatory activity in ICR mouse assessed as supression of methacholine-induced increase in airway resistance at 38 ug/kg administered intratracheally 1 hr prior to methacholine challenge; type: functional, organism-based
How it was run: (§2)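 Male ICR mice (4-6 weeks) given compound intratracheally in saline (1 ml/kg). 1 h later, anaesthetised with chloral hydrate (500 mg/kg), tracheotomised, and ventilated at 150 breaths/min, tidal volume 8.7 ml/kg, PEEP 2-3 cmH₂O. Challenged with nebulised methacholine (5 mg/ml), five 20 s exposures 40 s apart. Airway resistance measured after each challenge by snapshot technique. Mean ± SEM.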

Mus musculus [6] = assay: Bronchodilatory activity in ICR mouse assessed as supression of methacholine-induced increase in airway resistance at 3.8 ug/kg administered intratracheally 1 hr prior to methacholine challenge; type: functional, organism-based; how it was run: as §2
Mus musculus [7] = assay: Antiinflammatory activity against ICR mouse assessed as inhibition of porcine pancreatic elastase-induced increase in leucocyte count in BALF at 7.5 to 38 ug/kg administered intratracheally 1 hr prior to porcine pancreatic elastase challenge measured after 6 hrs; type: functional, organism-based
How it was run: (§3)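 Male ICR mice (4-6 weeks), isoflurane-anaesthetised, dosed intratracheally in sterile saline (1 ml/kg) 1 h before intratracheal PPE (20 U/kg) or vehicle. BALF taken 6 h after PPE; total cells counted by hemocytometer, cytospin slides stained with Diff-Quik to get neutrophil fraction of total cells. Mean ± SEM; Tukey's test.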

Mus musculus [8] = assay: Antiinflammatory activity against ICR mouse assessed as inhibition of porcine pancreatic elastase-induced increase in neutrophil count in BALF at 7.5 to 38 ug/kg administered intratracheally 1 hr prior to porcine pancreatic elastase challenge measured after 6 hrs; type: functional, organism-based; how it was run: as §3
Mus musculus [9] = assay: Antiinflammatory activity against ICR mouse assessed as inhibition of porcine pancreatic elastase-induced increase in TNF-alpha level at 7.5 to 38 ug/kg administered intratracheally 1 hr prior to porcine pancreatic elastase challenge measured after 6 hrs by ELISA; type: functional, organism-based
How it was run: (§4)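 Male ICR mice, 4-6 weeks old, under isoflurane anaesthesia, given each enantiomer or racemate intratracheally in sterile saline (1 ml/kg) by micropipette; 1 h later PPE (20 U/kg) or saline vehicle given the same way. BALF collected 6 h after PPE; TNF-α, MIP-2, MCP-1 and KC measured by ELISA. Mean ± SEM; Tukey's test.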

Mus musculus [10] = assay: Antiinflammatory activity against ICR mouse assessed as inhibition of porcine pancreatic elastase-induced increase in MIP-2 level at 7.5 to 38 ug/kg administered intratracheally 1 hr prior to porcine pancreatic elastase challenge measured after 6 hrs by ELISA; type: functional, organism-based; how it was run: as §4
Mus musculus [11] = assay: Antiinflammatory activity against ICR mouse assessed as inhibition of porcine pancreatic elastase-induced increase in MCP-1 level at 7.5 to 38 ug/kg administered intratracheally 1 hr prior to porcine pancreatic elastase challenge measured after 6 hrs by ELISA; type: functional, organism-based; how it was run: as §4
Mus musculus [12] = assay: Antiinflammatory activity against ICR mouse assessed as inhibition of porcine pancreatic elastase-induced increase in KC level at 7.5 to 38 ug/kg administered intratracheally 1 hr prior to porcine pancreatic elastase challenge measured after 6 hrs by ELISA; type: functional, organism-based; how it was run: as §4
Mus musculus [13] = assay: Suppression of fecal pellet output in ICR mouse at 4.7 mg/kg administered intratracheally 1 hr prior to restraint stress measured for 1 hr relative to control; type: organism-based, Feces; set-up: dose 4.7 mg/kg, route endotracheal; conditions: in vivo, inhaled_or_intranasal
How it was run: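 Male ICR mice (4-6 weeks) dosed intratracheally in sterile saline (1 ml/kg) under isoflurane; vehicle controls received saline alone. One hour later each mouse was restrained individually in a 50 ml tube for 1 h, and fecal pellets excreted during restraint were counted. Mean ± SEM; Tukey's test.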

Mus musculus [14] = assay: Increase in heart rate in ICR mouse at 940 to 4700 ug/kg administered intratracheally measure immediately post dosing relative to control; type: ADME, organism-based; conditions: in vivo, inhaled_or_intranasal
How it was run: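 Male ICR mice (4-6 weeks) given compound intratracheally in sterile saline (1 ml/kg) under isoflurane; anaesthetised with chloral hydrate (500 mg/kg), pulse-oximeter sensor attached to thigh after 20 min. Heart rate (beats per minute) recorded immediately after dosing; percentage change from baseline to peak calculated. Mean ± SEM; Tukey's test.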

Lung [15] = assay: Drug level in ICR mouse lung treated intratracheally with 20 mg/kg (S)-Mepenzolate after 5 to 30 mins; type: ADME, organism-based; set-up: dose 20 mg/kg, route endotracheal; conditions: in vivo, inhaled_or_intranasal; how it was run: as §1

Structure (SMILES) | concentration at 5 min [1] | concentration at 0.25 h [2] | concentration at 0.5 h [3] | Drug metabolism (Lung [4]) | Activity (Mus musculus [5]) | Activity (Mus musculus [6]) | Activity (Mus musculus [7]) | Activity (Mus musculus [8]) | Activity (Mus musculus [9]) | Activity (Mus musculus [10]) | Activity (Mus musculus [11]) | Activity (Mus musculus [12]) | Activity (Mus musculus [13]) | Activity (Mus musculus [14]) | Drug metabolism (Lung [15])
C[N+]1(C)CCC[C@H](OC(=O)C(O)(c2ccccc2)c2ccccc2)C1.[Br-] | 36400 ng/mL | 7600 ng/mL | 6200 ng/mL | metabolite_notdetected | Active | inactive | Active | Active | Active | Active | Active | Active | Non-toxic | Toxic | 
C[N+]1(C)CCCC(OC(=O)C(O)(c2ccccc2)c2ccccc2)C1.[Br-] (racemic) [MEPENZOLATE BROMIDE] |  |  |  |  | Active | Active | Active | Active | Active | Active | Active | Active | Toxic | Toxic | 
C[N+]1(C)CCC[C@@H](OC(=O)C(O)(c2ccccc2)c2ccccc2)C1.[Br-] | 44500 ng/mL | 6300 ng/mL | 5100 ng/mL |  | Active | Active | Active | Active | Active | Active | Active | Active | Toxic | Toxic | metabolite_notdetected
